High-throughput results deposited in PubChem by several laboratories.
T cell modulator – T cell immune modulators affecting CD8 T cell-vesicle binding | 2C CD8+ T cell-vesicle binding, flow cytometry; active compounds read low | response (vesicle binding), % at 7 µM | actives 0.068% (n = 330,000) | AID 2052;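 active = response, share of CD8 T cells binding vesicles, and their 90th percentile fluorescence all below set limits, cut at about 80% in these data, passing the limit was not always enough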;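 also: values below 100% mean blocked vesicle binding to the CD8+ T cells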
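Benchmarks: naked versus QL9-loaded vesicles / Assay system: purified 2C TCR transgenic mouse naive CD8+ T cells / Technique: high-throughput flow cytometry with anti-B7-1 and anti-CD8 staining / Timing: Cell–vesicle co-incubation 1.5 h at 37 °C, staining 20 min on ice / Read-out: percent CD8+ FL2 mean versus row control / Probe or stimulus: QL9-loaded Drosophila micro-vesicles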
DSG3 Ab inh – blocks pemphigus antibody binding to human desmoglein-3; actives 0.48% (n = 310,000); binding (percent of control), % at 10 µM; DSG3-coupled beads, scFv-anti-DSG3-GFP binding, flow cytometry; active compounds read low;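 active = binding more than 3 SD below its plate's average and above zero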;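 also: hits lower antibody fragment binding to DSG3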
Myeloid diff 2 – compounds promoting myeloid differentiation. ER-HoxA9 myeloid progenitors, lysozyme-GFP differentiation, flow cytometry. calls only at 10 µM. actives 1% (n = 360,000). AID 624256;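 active = normalized GFP-positive differentiation at or above the plate's own cutoff, the solvent-only control mean plus 3 SD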;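 also: cells exposed to compound for four days before flow analysis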
Vif imaging – blocks HIV Vif function; HEK293T cells, Vif self-association by quenched fluorescence, imaging, 24 h; inhibition, % at 7.49 µM; actives 0.35% (n = 340,000); AID 602346; in the data active = inhibition above about 50%, passing the limit was not always enough
Of the large screens only hits and unclear results are named; the others gave an inactive call. Only some compounds are listed: those with a hit (about 1.7% of all), similar ones and a draw of the others.

COc1cccc(NC(=O)CN(C)C(=O)c2c(C)nn(Cc3ccc(C)cc3)c2Cl)c1	none
COc1cc(OC)cc(C2=Cc3ccccc3C(CC(=O)c3ccco3)N2c2ccc(-c3cccnc3)cc2)c1 (stereo unspecified)	none (no result: T cell modulator, DSG3 Ab inh, Vif imaging)
Cc1cccc(OCc2nnc(SCC(=O)Nc3ccc(C)c(C)c3)o2)c1	DSG3 Ab inh 66
O=C(NCCCCc1ccccc1)Nc1ccc(F)cc1F	DSG3 Ab inh 92
CC(C)N1CCc2c(sc(NC(=S)NC(=O)c3ccccc3)c2C#N)C1	Myeloid diff 2 active
O=C(N/N=C/c1cn(-c2ccccc2)nc1-c1cc2ccccc2o1)c1ccncc1	Myeloid diff 2 active
COc1cc(/C=C2\SC(=S)N(NC(=O)c3cccnc3)C2=O)ccc1O	none
CC(=O)N(C(C)=O)c1ccc(Oc2ccc(Oc3ccc(N(C(C)=O)C(C)=O)cc3)cc2)cc1	none (no result: T cell modulator, Vif imaging)
COC(=O)CN(n1cnnc1)S(=O)(=O)c1ccccc1Cl	T cell modulator 67
Cc1ccc(NC(=O)c2ccc([N+](=O)[O-])o2)c(C)c1	Myeloid diff 2 active
CCOc1cccc(/C(O)=C2/C(=O)C(=O)N(Cc3cccnc3)C2c2ccco2)c1 (stereo unspecified)	none (no result: DSG3 Ab inh)
COC(=O)[C@@]12C[C@@H](CC(=O)N3CCCC3)C(=O)N(Cc3ccc4c(c3)OCO4)C1=CCC(C)(C)C2	none (no result: T cell modulator, DSG3 Ab inh, Vif imaging)
CCOC(=O)[C@@H]1[C@H]2COc3ccccc3[C@@H]2N2C(=O)N(c3cccc(Cl)c3)C(=O)[C@@]12C	none (no result: Vif imaging)
CS(=O)(=O)Nc1ccccc1C(=O)Nc1ccc2c(c1)OCCO2	Myeloid diff 2 active
COc1ccc(Cl)cc1NC(=S)N1CCN(C(=O)C2CCCO2)CC1 (stereo unspecified)	none
Cc1cccc(C)c1OCCNC(=O)c1ccc2ccccc2n1	DSG3 Ab inh -7.3
Nc1c(N(CCC2=CCCCC2)C(=O)c2ccc([N+](=O)[O-])o2)c(=O)[nH]c(=O)n1Cc1ccccc1	Myeloid diff 2 active
Nc1ccc2ncccc2c1N	Myeloid diff 2 active
COc1ccc(N2CC(C(=O)Nc3ccc(S(=O)(=O)N4CCCC4)cc3)CC2=O)cc1 (stereo unspecified)	DSG3 Ab inh 30.5
CCOC(=O)CCCCCC(=O)Nc1ccc2c(c1)C(=O)N([C@@H](C)CO)C[C@@H](C)[C@H](CN(C)C(=O)Nc1ccccc1)OCCCC[C@H](C)O2	none (no result: T cell modulator, Vif imaging)
Cc1ccc(C(=O)NCC(=O)N2CCN(S(=O)(=O)c3cccs3)CC2)s1	none
CCOC(=O)c1ccc(-n2cccc2/C=C2\NC(=O)NC2=O)cc1	Myeloid diff 2 inconclusive
CCOC(=O)c1sc2ccccc2c1OC(=O)c1ccccc1OC	none
COc1ccc(OC)c(NC(=O)c2nc(-c3ccccc3)oc2C)c1	DSG3 Ab inh 82.7, Vif imaging 113.7
CCC(=O)c1cc2c(C)cc(=O)oc2c(C)c1O	DSG3 Ab inh 51
Cc1cccc(NC(=O)Nc2ccc(F)cc2)n1	Myeloid diff 2 active (no result: Vif imaging)
COC(=O)Cc1cc(=O)n2[nH]c(C)cc2n1	none
O=C1c2cccc3c([N+](=O)[O-])ccc(c23)C(=O)N1c1nccs1	Myeloid diff 2 inconclusive, Vif imaging 67
COc1ccc(N2CC(O)=C(c3nc(-c4ccc(Br)cc4)cs3)C2=N)cc1	none
N#CCC(=O)N/N=C/c1ccc(N2N=C(c3ccccc3)CC2c2ccccc2)cc1 (stereo unspecified)	Myeloid diff 2 active
CC(=O)c1c(N2CCN(C)CC2)[nH]c(-c2ccccc2)nc1=S	Myeloid diff 2 active
C=CC[C@H](CC(=O)OC(C)(C)C)C(=O)OC[C@H]1CCCN1C(=O)[C@@H](CC=C)CC(=O)N(CCO)Cc1ccccc1	none
CCC[C@H]1CN(c2ccc(Br)cc2)C(=O)[C@@H]1CC(=O)NC	none (no result: T cell modulator)
COc1ccc2[nH]c(C)c(CCN(Cc3cccs3)C(=S)Nc3ccc(F)cc3)c2c1	Myeloid diff 2 active
Cc1cccc(C)c1NC(=O)COc1ccc2c(C)c(Cc3ccccc3)c(=O)oc2c1C	Vif imaging 53.2
O=C(N/N=C/c1ccccn1)c1sc2ccccc2c1Cl	none
CC1(C(=O)NS(=O)(=O)c2ccc3c(c2)CCO3)CCN1C(=O)COc1ccc(Cl)cc1 (stereo unspecified)	none (no result: T cell modulator, DSG3 Ab inh)
CCCCCc1ccc(-c2ccc(/C=C/C(N)=O)cc2)nc1	Myeloid diff 2 active
O=c1c2ccccc2sn1-c1ccccc1	DSG3 Ab inh inconclusive
CC1(C)CC2CC(C)(CN2Cc2cccc([N+](=O)[O-])c2)C1 (stereo unspecified)	Vif imaging 57
COc1ccccc1N1CCN(C(=O)c2ccc3ncsc3c2)CC1	Myeloid diff 2 active (no result: T cell modulator)
CCN(CC)c1cc(C)c2cc(NC(=O)c3ccccc3OC)ccc2n1	Myeloid diff 2 active
CCCCNC(=S)Nc1ccccc1Cc1ccccc1	DSG3 Ab inh 96, Vif imaging inconclusive
CCCCN(CCCC)C(=O)c1cc(Cl)ccc1[N+](=O)[O-]	DSG3 Ab inh -27.2
c1ccc(CSc2ccc3nnc(-c4ccccn4)n3n2)cc1	none
O=C(CC1CCCC1)N1CCN(S(=O)(=O)c2cccc(Br)c2)CC1	none (no result: T cell modulator)
COc1ccc(/C=C2\N=C(C)OC2=O)cc1OC	Myeloid diff 2 active
CCOC(=O)C1(C)CCCN(C(=O)C(c2ccccc2)c2ccccc2)C1 (stereo unspecified)	none (no result: T cell modulator, DSG3 Ab inh)
Nc1ccc(-c2c3ccc(=O)cc-3oc3cc(O)ccc23)c(C(=O)O)c1	Myeloid diff 2 active, Vif imaging 72.8
Cc1ccc(CS(=O)(=O)c2ncc(Cl)c(C(=O)Nc3nnc(C(C)C)s3)n2)cc1	Myeloid diff 2 inconclusive
CCOC(=O)c1cc(CC)sc1NC(=O)c1ccc(N2C(=O)CCC2=O)cc1	DSG3 Ab inh 78.7
CN(C)S(=O)(=O)c1cccc(NC(=O)c2ccc(NS(=O)(=O)c3cccs3)cc2)c1	none (no result: DSG3 Ab inh)
O=C(Nc1cccc(NC(=O)c2ccc([N+](=O)[O-])o2)c1)c1ccco1	DSG3 Ab inh 52.8, Myeloid diff 2 inconclusive
O=C(Nc1ccc(F)cc1)C(c1cc2ccccc2o1)N1CCN(c2cccc(C(F)(F)F)n2)CC1 (stereo unspecified)	none (no result: T cell modulator, DSG3 Ab inh, Vif imaging)
Cc1cccc(CS(=O)(=O)c2ncc(Cl)c(C(=O)Nc3nnc(C(C)C)s3)n2)c1	DSG3 Ab inh 93, Myeloid diff 2 inconclusive
COc1ccc(N2CC(O)=C(c3nc(-c4ccccc4)cs3)C2=N)cc1	DSG3 Ab inh 43.0
O=C(Nc1nc(-c2cccnc2)cs1)c1ccc([N+](=O)[O-])cc1	DSG3 Ab inh 29.3
CN(C(=O)NC1CCCCC1)[C@H]1C[C@H]2c3[nH]c4ccccc4c3CCN2C(=O)[C@H]1CO	none (no result: T cell modulator, DSG3 Ab inh, Vif imaging)
O=C1N=c2ccccc2=C1c1sc(Nc2ccc(O)cc2)nc1O	DSG3 Ab inh -14.9 (no result: T cell modulator)
CC(=O)c1ccc2cccc3c2c1N=CN3C	Myeloid diff 2 active, Vif imaging 67.2
